From ChEMBL document CHEMBL5107935, “Modulating β-arrestin 2 recruitment at the δ- and μ-opioid receptors using peptidomimetic ligands” (RSC Med Chem, 2021) come the findings set out here.

The species entered for one test is Homo sapiens. As to the kind of experiment: Selectivity ratio, ratio of Ki for displacement of [3H]DAMGO from human mu opioid receptor expressed in CHO cell membrane to Ki for displacement of [3H]DPDPE from human delta opioid receptor expressed in CHO cell membrane. It is filed as cell membranes.
The target of test [1] is T1, Mu-type opioid receptor (Homo sapiens, UniProt P35372). Briefly: Agonist activity at human mu opioid receptor expressed in CHO cells co-expressing beta-arrestin2 assessed as beta-arrestin2 recruitment measured after 90 mins by PathHunter assay. The test is classed as functional, cell-based. (Arrestin recruitment assays detect the binding of arrestin to an activated receptor.)
T1 sequence (P35372 whole entry): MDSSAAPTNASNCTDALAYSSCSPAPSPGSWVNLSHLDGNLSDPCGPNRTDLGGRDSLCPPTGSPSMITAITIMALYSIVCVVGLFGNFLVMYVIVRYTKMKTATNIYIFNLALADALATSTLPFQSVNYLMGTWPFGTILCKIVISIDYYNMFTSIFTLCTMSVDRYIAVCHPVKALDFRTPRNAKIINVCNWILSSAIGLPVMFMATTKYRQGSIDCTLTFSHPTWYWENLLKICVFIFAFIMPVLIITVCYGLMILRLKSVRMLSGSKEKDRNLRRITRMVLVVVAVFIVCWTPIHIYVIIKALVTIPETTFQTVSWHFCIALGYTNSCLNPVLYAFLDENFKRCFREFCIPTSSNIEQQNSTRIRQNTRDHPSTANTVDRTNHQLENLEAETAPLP

Test [2] deals with Delta-type opioid receptor (Mus musculus, UniProt P32300). Briefly: Agonist activity at FLAG-tagged mouse delta opioid receptor expressed in human HEK293 cells assessed as inhibition of forskolin stimulated cAMP production preincubated for 20 mins followed by forskolin stimulation and measured after 15 mins by GloSensor assay. It is filed as functional, cell-based. The method in brief: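 HEK293 cells transiently transfected 1:3 with FLAG-mouse δOR or HA-mouse μOR plus pGloSensor22F-cAMP; used two days later at 20,000 cells/well. GloSensor reagent (2% final) applied 90 min at room temperature, then drug 20 min, then forskolin (30 μM final) 15 min, all at room temperature. Luminescence read; triplicates; pIC50 from nonlinear regression.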
Delta-type opioid receptor (Mus musculus, UniProt P32300), sequence (P32300 whole entry): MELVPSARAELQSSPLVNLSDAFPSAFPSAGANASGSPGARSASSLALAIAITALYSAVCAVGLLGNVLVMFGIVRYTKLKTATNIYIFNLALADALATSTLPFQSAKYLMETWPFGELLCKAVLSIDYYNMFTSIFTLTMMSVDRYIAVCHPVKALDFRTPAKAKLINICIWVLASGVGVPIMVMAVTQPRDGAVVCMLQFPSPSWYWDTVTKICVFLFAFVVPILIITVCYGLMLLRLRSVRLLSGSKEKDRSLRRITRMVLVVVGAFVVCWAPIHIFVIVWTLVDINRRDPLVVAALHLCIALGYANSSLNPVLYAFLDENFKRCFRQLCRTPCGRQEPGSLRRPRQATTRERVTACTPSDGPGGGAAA
(Changes in cAMP serve as a functional read-out for many G protein-coupled receptors.)

Test [3] has as its target T2, Delta-type opioid receptor (Homo sapiens, UniProt P41143). Briefly: Agonist activity at human delta opioid receptor expressed in CHO cells co-expressing beta-arrestin2 assessed as beta-arrestin2 recruitment measured after 90 mins by PathHunter assay. It is filed as functional, cell-based. A digest of the protocol: (§1)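 PathHunter CHO cells expressing human δOR and β-arrestin 2 were plated at 2,500 cells/well one day before use. Drug was applied for 90 min at 37 °C/5% CO2, followed by PathHunter assay buffer for 60 min at room temperature. Luminescence was read. Points were run in duplicate, and pEC50 was obtained by nonlinear regression; values are means ± SEM.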

The target of test [4] is T2, Delta-type opioid receptor. Briefly: Agonist activity at human delta opioid receptor expressed in CHO cells co-expressing beta-arrestin2 assessed as beta-arrestin2 recruitment by measuring maximum efficacy measured after 90 mins by PathHunter assay. It is filed as functional, cell-based. The note with it: filed as agonist. The method in brief: as §1
Test [5] deals with T2, Delta-type opioid receptor. Briefly: Displacement of [3H]DPDPE from human delta opioid receptor expressed in CHO cell membrane measured after 90 mins by liquid scintillation counting method. The test is classed as cell membranes. The method in brief: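 Membranes (7 μg protein) were added and incubated 90 min at room temperature in 50 mM Tris HCl, 10 mM MgCl2, 1 mM EDTA, pH 7.4. Samples were filtered on GF-B, washed 4× with ice-cold 50 mM Tris HCl, and counted by scintillation. Points were run in duplicate.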
A general note: Loss of bound radioactivity is the signal in a displacement assay; it reports binding, not function.

Test [6] addresses T1, Mu-type opioid receptor. Briefly: Displacement of [3H]DAMGO from human mu opioid receptor expressed in CHO cell membrane incubated for 90 mins by liquid scintillation counting method. The test is classed as cell membranes.
Test [7] has as its target Mu-type opioid receptor (Mus musculus, UniProt P42866). Briefly: Agonist activity at FLAG-tagged mouse mu opioid receptor expressed in human HEK293 cells assessed as inhibition of forskolin stimulated cAMP production preincubated for 20 mins followed by forskolin stimulation and measured after 15 mins by GloSensor assay. It is filed as functional, cell-based.

T2 sequence (P41143 whole entry): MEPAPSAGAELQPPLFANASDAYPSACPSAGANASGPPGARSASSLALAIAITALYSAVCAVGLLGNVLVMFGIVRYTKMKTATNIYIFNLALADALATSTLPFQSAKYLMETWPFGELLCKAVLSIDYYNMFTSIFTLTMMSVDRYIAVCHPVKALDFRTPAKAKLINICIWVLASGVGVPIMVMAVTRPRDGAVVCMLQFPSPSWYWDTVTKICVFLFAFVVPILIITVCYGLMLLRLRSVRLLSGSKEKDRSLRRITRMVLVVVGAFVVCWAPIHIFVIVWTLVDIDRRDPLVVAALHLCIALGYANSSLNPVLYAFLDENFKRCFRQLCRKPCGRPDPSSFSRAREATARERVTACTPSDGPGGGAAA
Mu-type opioid receptor (Mus musculus, UniProt P42866), sequence (P42866 whole entry): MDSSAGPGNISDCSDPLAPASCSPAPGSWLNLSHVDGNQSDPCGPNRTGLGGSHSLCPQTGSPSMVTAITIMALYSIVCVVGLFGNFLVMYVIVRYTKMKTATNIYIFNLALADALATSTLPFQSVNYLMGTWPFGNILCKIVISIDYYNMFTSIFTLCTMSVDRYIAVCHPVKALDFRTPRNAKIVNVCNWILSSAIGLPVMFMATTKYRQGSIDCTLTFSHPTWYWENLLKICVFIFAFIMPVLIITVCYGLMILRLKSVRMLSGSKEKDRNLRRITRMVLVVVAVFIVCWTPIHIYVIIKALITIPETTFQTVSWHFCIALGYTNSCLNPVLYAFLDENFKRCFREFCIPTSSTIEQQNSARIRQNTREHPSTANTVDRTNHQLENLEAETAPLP

Take `CC(C)C[C@H](NC(=O)[C@H](Cc1ccccc1)NC(=O)CNC(=O)C/C=C(\F)[C@@H](N)Cc1ccc(O)cc1)C(=O)NC1CC1`: in the test filed under Homo sapiens, the Ratio Ki came out at 0.3. Moreover, the EC50 at Mu-type opioid receptor [1] worked out at 4260 nM; in test [3], 693 nM. The concentration for half-maximal inhibition (IC50) in test [2] was 152 nM; on Mu-type opioid receptor [7], 126 nM. Besides, the Emax in test [4] worked out at 69%. In addition, the inhibition constant (Ki) came out at 104 nM in test [5] and 26.1 nM at Mu-type opioid receptor [6].
In the case of `CC(C)C[C@H](NC(=O)[C@H](Cc1ccccc1)NC(=O)CNC(=O)C/C=C(\F)[C@@H](N)Cc1ccc(O)cc1)C(N)=O`, the Ratio Ki in the test filed under Homo sapiens was determined as 0.1. In addition, the 50% effective concentration (EC50) turned out to be 2640 nM on Mu-type opioid receptor [1] and 959 nM in test [3]. The IC50 in test [2] amounted to 46.6 nM; at Mu-type opioid receptor [7] it was 186 nM. For the same compound, the Emax in test [4] was 84%. For the same compound, the Ki was found to be 94.4 nM in test [5] and 7.07 nM on Mu-type opioid receptor [6].
In the case of `CC(C)C[C@H](NC(=O)[C@H](Cc1ccccc1)NC(=O)CNC(=O)C/C=C(\F)[C@@H](N)Cc1ccc(O)cc1)C(=O)O`, the IC50 in test [2] came to 33.7 nM; on Mu-type opioid receptor [7] it was 363 nM. The maximum response (Emax) in test [4] was determined as 102%.
With `CC(C)C[C@H](NC(=O)[C@H](Cc1ccccc1)NC(=O)CNC(=O)C/C=C(\F)[C@@H](N)Cc1ccc(O)cc1)C(=O)N(C)C`, the Ratio Ki in the test listed under Homo sapiens is 0.3. For the same compound, the concentration giving a half-maximal response (EC50) at Mu-type opioid receptor [1] amounted to 17600 nM; in test [3], 3820 nM. Moreover, the IC50 was 425 nM in test [2] and 1000 nM on Mu-type opioid receptor [7]. Moreover, in test [4], the maximal effect (Emax) turned out to be 63%. In addition, the inhibition constant Ki was determined as 255 nM in test [5] and 85.4 nM on Mu-type opioid receptor [6].
For the compound `CNC(=O)[C@H](CC(C)C)NC(=O)[C@H](Cc1ccccc1)NC(=O)CNC(=O)C/C=C(\F)[C@@H](N)Cc1ccc(O)cc1`, the Ratio Ki in the test listed under Homo sapiens came to 0.2. The values for the 50% effective concentration (EC50) (on Mu-type opioid receptor [1]; in test [3]) were 7210 nM and 667 nM, respectively. Moreover, the figures for the IC50 (in test [2]; on Mu-type opioid receptor [7]) were 50.2 nM and 42.7 nM, respectively. Moreover, the Emax in test [4] is 90%. For the same compound, the Ki was 55.9 nM in test [5] and 9.92 nM on Mu-type opioid receptor [6].
With `CCNC(=O)[C@H](CC(C)C)NC(=O)[C@H](Cc1ccccc1)NC(=O)CNC(=O)C/C=C(\F)[C@@H](N)Cc1ccc(O)cc1`, the Ratio Ki in the test listed under Homo sapiens amounted to 0.4. Moreover, the 50% effective concentration (EC50) at Mu-type opioid receptor [1] was found to be 2260 nM; in test [3], 695 nM. For the same compound, the half-maximal inhibitory concentration (IC50) is 66.2 nM in test [2] and 178 nM on Mu-type opioid receptor [7]. In test [4], the maximum response (Emax) was 70%. The inhibition constant (Ki) was found to be 54.7 nM in test [5] and 20 nM on Mu-type opioid receptor [6].

One may read the EC50 as the midpoint of the concentration-response curve. By IC50 is commonly meant the concentration that inhibits the measured activity by half. One may read the Emax as the greatest response seen or fitted, relative to the assay's reference. Broadly, the Ki is a dissociation constant, usually derived from enzyme kinetics or from competition with a known ligand. High values mean lower affinity, low ones higher affinity.
